From ChEMBL document CHEMBL3244370, “Synthesis, metabolism, and antitumor activity of deuterated analogues of 1-(2-chloroethyl)-3-cyclohexyl-1-nitrosourea” (J Med Chem, 1978) come the findings set out here.

Series [1] relates to Liver microsome. The series is described as follows: Retention time in Wistar rat liver microsomes at 50 ug/ml after 10 mins by HPLC analysis. The class given is ADME. Put shortly: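 Liver microsomes from phenobarbital-pretreated male Wistar rats (protein 2.1 mg/mL), with an NADPH-generating system (NADP, glucose 6-phosphate, MgCl2, G6P dehydrogenase) in 0.1 M phosphate pH 7.4. Incubated under oxygen at 37 °C for 10 min, then extracted with hexane. OH-CCNU isomers resolved by analytical HPLC using n-heptane–dichloromethane–propan-2-ol (960:63:35) at 1.9 mL/min; elution times recorded.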

The subject of series [2] is W256. The experiment in a line: Antitumor activity against 1 ug/ml compound treated rat Walker 256 cells allografted in rat assessed as increase of host survival time cells incubated for 2 hrs with NADPH prior to animal injection. The class given is functional.
Series [3] is described as follows: Antitumor activity against mouse TLX5 cells allografted in mouse assessed as increase in host survival time at 160 mg/kg relative to control. The class given is functional, TLX-5.
In series [4] the test system is Liver microsome. The series is described as follows: Drug metabolism in Wistar rat liver microsomes assessed as recovered total OH-CCNU derivatives level at 2.8 mg after 10 mins by HPLC analysis. The class given is ADME. To be noted: in vitro. In a few lines:
(§1)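 Microsomes from phenobarbital-pretreated male Wistar rat liver (protein 2.1 mg/mL) in 0.1 M phosphate pH 7.4 with NADP, glucose 6-phosphate, MgCl₂ and G6PDH. Incubated under O₂ at 37 °C for 10 min; 2.8 mg (12 μmol) substrate in 20 mL total. Hexane extraction, then silica HPLC quantification of residual CCNU and OH-CCNU isomers.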
(In general: Microsomes from liver hold many membrane-bound enzymes, among them those of drug oxidation.)

A short description of series [5]: Drug metabolism in Wistar rat liver microsomes at 50 ug/ml after 2.5 mins. The class given is ADME. Particulars: read-out: Drug metabolism. Put shortly:
(§2)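 Equimolar CCNU and CCNU-d10, each 50 μg/mL (0.21 mM), co-incubated at 37 °C under O₂ with phenobarbital-induced male Wistar rat liver microsomes plus NADPH-generating system in 0.1 M phosphate pH 7.4. Duplicate 1 mL samples taken at intervals into hexane containing CCNU-d4 internal standard. Residual drug measured by 12 eV mass spectrometry. Heat-inactivated microsomes used as control.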

Series [6] is described as follows: Antitumor activity against mouse TLX5 cells allografted in mouse assessed as increase in host survival time at 10 mg/kg relative to control. The class given is functional, TLX-5.
A short description of series [7]: Drug metabolism in Wistar rat liver microsomes at 50 ug/ml after 10 mins. The class given is ADME. Particulars: read-out: Drug metabolism. In a few lines:
as §2

Series [8] has as its system W256. The experiment in a line: Antitumor activity against 1 ug/ml compound treated rat Walker 256 cells allografted in rat assessed as increase of host survival time cells incubated for 2 hrs with rat liver microsomes and NADPH prior to animal injection. The class given is functional.
Series [9] has as its system W256. The series is described as follows: Antitumor activity against 0.25 ug/ml compound treated rat Walker 256 cells allografted in rat assessed as increase of host survival time cells incubated for 2 hrs with NADPH prior to animal injection. The class given is functional.
A short description of series [10]: Drug metabolism in Wistar rat liver microsomes at 50 ug/ml after 20 mins. The class given is ADME. Particulars: read-out: Drug metabolism. Put shortly:
as §2

Series [11] is described as follows: Antitumor activity against mouse TLX5 cells allografted in mouse assessed as increase in host survival time at 80 mg/kg relative to control. The class given is functional, TLX-5.
The nature of series [12]: Antitumor activity against mouse TLX5 cells allografted in mouse assessed as increase in host survival time at 20 mg/kg relative to control. The class given is functional, TLX-5.
A short description of series [13]: Antitumor activity against mouse TLX5 cells allografted in mouse assessed as increase in host survival time at 40 mg/kg relative to control. The class given is functional, TLX-5.
Series [14] is described as follows: Antitumor activity against mouse TLX5 cells allografted in mouse assessed as increase in host survival time at 5 mg/kg relative to control. The class given is functional, TLX-5.
Series [15] deals with W256. The series is described as follows: Antitumor activity against 0.5 ug/ml compound treated rat Walker 256 cells allografted in rat assessed as increase of host survival time cells incubated for 2 hrs with rat liver microsomes and NADPH prior to animal injection. The class given is functional.
In series [16] the test system is W256. The series is described as follows: Antitumor activity against 4 ug/ml compound treated rat Walker 256 cells allografted in rat assessed as increase of host survival time cells incubated for 2 hrs with NADPH prior to animal injection. The class given is functional.
A short description of series [17]: Drug metabolism in Wistar rat liver microsomes at 50 ug/ml after 5 mins. The class given is ADME. Particulars: read-out: Drug metabolism. Put shortly:
as §2

Series [18] concerns W256. The series is described as follows: Antitumor activity against 4 ug/ml compound treated rat Walker 256 cells allografted in rat assessed as increase of host survival time cells incubated for 2 hrs with rat liver microsomes and NADPH prior to animal injection. The class given is functional.
Series [19] concerns W256. The series is described as follows: Antitumor activity against 0.25 ug/ml compound treated rat Walker 256 cells allografted in rat assessed as increase of host survival time cells incubated for 2 hrs with rat liver microsomes and NADPH prior to animal injection. The class given is functional.
Series [20] has as its system W256. The series is described as follows: Antitumor activity against 0.5 ug/ml compound treated rat Walker 256 cells allografted in rat assessed as increase of host survival time cells incubated for 2 hrs with NADPH prior to animal injection. The class given is functional.
Series [21] relates to Liver microsome. The series is described as follows: Drug metabolism in Wistar rat liver microsomes assessed as recovered CCNU level at 2.8 mg after 10 mins by HPLC analysis. The class given is ADME. To be noted: in vitro. In a few lines: as §1

Regarding `O=NN(CCCl)C(=O)N[C@H]1CC[C@H](O)CC1`, the Retention_time in series [1] stood at 16.9 min.
`O=NN(CCCl)C(=O)N[C@H]1CCCC[C@@H]1O` yielded a Retention_time in series [1] of 3.8 min.
For `O=NN(CCCl)C(=O)NC1CCCCC1` [LOMUSTINE], the Activity in [2] is 64%; in series [3], -31.4%; in series [6], 54%; in [8], 145%; in [9], 9%; in series [11], -23.3%. In addition, the Activity in series [12] is recorded as 69.6%; in [13], 76.8%; in [14], 1%; in [15], 106%; in [19], 21%; in series [20], 60%. Further, the Drug metabolism in series [4] worked out at 1230 µg. Besides, in [5], the metabolised at 2.5 min, 50 ug/ml turned out to be 26.8%. Besides, the metabolised at 10 min, 50 ug/ml in series [7] amounted to 72.5%. Also, the metabolised at 20 min, 50 ug/ml in series [10] was 91.8%. Moreover, the Survival in series [16] and in [18] was 30 days each time. In addition, in [17], the metabolised at 5 min, 50 ug/ml was 47.9%.
On to `O=NN(CCCl)C(=O)N[C@H]1CC[C@@H](O)CC1`, for which the Retention_time in series [1] was determined as 9.6 min.
In the case of `[2H]C1([2H])C(NC(=O)N(CCCl)N=O)C([2H])([2H])C([2H])([2H])C([2H])([2H])C1([2H])[2H]`, the Activity in series [3] was -28%; in series [6] it was 20%; in [11], -22%; in [12] it was 42%; in [13], 217%. The Drug metabolism in series [4] was determined as 911 µg; in series [21], 498 µg. The metabolised at 2.5 min, 50 ug/ml in [5] was 16.1%. The metabolised at 10 min, 50 ug/ml in series [7] stood at 69.5%. The metabolised at 20 min, 50 ug/ml in series [10] was found to be 91.9%. For the same compound, in [17], the metabolised at 5 min, 50 ug/ml amounted to 38.3%.
`[2H]C1([2H])CC(NC(=O)N(CCCl)N=O)CC([2H])([2H])C1([2H])[2H]`: the Activity in [3] is on record as -32%; in [6], 38.1%; in [11] it was -7.3%; in series [12] it was 95.8%; in [13], 81.4%; in series [14], 38.1%. Moreover, the values for the Drug metabolism in series [4] and in series [21] were 994 µg and 538 µg, respectively.
In series [1], `O=NN(CCCl)C(=O)N[C@H]1CCC[C@H](O)C1` yielded a Retention time of 7.1 min.
Turning to `O=NN(CCCl)C(=O)N[C@H]1CCCC[C@H]1O`, the Retention_time in series [1] was 2.8 min.
As for `O=NN(CCCl)C(=O)N[C@H]1CCC[C@@H](O)C1`, in series [1], the Retention time was determined as 7.8 min.
For the compound `[2H]C1([2H])CCCC([2H])([2H])C1NC(=O)N(CCCl)N=O`, the Activity in series [3] is on record as -21.3%; in [6], 63.6%; in [11], -9.1%; in series [12], 79.7%; in series [13], 178.7%; in series [14], -5.1%. The Drug metabolism in [4] amounted to 1089 µg; in series [21], 272 µg.
